Source: ChEMBL document CHEMBL2169827, “4-Oxo-1,4-dihydropyridines as selective CB₂ cannabinoid receptor ligands. Part 2: discovery of new agonists endowed with protective effect against experimental colitis” (J Med Chem, 2012)
Active and inactive are the calls of the source. No cut-off for these calls is given here.

Columns and labels:
[1] = target: T1, Cannabinoid receptor 2 (Homo sapiens, UniProt P34972); assay: Displacement of [3H]-CP55940 from human recombinant CB2 receptor expressed in CHO cells membrane by scintillation counting; assay type: cell membranes
T1 sequence (P34972 whole entry): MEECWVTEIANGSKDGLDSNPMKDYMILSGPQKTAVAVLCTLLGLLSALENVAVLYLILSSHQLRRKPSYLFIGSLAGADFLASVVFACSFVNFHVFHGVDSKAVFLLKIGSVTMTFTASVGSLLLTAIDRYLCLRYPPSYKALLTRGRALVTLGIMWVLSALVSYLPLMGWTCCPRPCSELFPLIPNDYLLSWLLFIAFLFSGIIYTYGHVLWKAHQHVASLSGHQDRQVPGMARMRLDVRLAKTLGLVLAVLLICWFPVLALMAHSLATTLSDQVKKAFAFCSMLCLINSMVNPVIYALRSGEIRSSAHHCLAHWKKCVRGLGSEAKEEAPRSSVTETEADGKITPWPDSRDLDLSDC

[2] = target: T2, Cannabinoid receptor 1 (Homo sapiens, UniProt P21554); assay: Displacement of [3H]-CP55940 from human recombinant CB1 receptor expressed in CHO cells membrane at 1 uM by scintillation counting; assay type: cell membranes
T2 sequence (P21554 whole entry): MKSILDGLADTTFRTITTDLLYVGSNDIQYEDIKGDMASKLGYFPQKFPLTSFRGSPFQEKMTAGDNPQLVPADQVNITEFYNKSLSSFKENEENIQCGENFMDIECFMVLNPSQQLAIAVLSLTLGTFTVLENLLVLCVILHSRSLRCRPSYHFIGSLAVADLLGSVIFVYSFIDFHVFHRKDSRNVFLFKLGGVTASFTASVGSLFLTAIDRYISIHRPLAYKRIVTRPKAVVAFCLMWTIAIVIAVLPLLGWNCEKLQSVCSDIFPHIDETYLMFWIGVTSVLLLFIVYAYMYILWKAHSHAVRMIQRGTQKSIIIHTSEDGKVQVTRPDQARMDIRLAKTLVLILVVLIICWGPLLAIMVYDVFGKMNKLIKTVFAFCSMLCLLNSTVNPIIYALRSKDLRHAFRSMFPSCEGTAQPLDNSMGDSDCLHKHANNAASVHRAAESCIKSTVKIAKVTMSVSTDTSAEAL
Outline: (§1)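 Competitive radioligand displacement with [3H]-CP-55,940 at human CB1 or CB2; single-point screen at 1 μM, specific displacement recorded.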

[3] = target: T1, Cannabinoid receptor 2; assay: Displacement of [3H]-CP55940 from human recombinant CB2 receptor expressed in CHO cells membrane at 1 uM by scintillation counting; assay type: cell membranes; outline: as §1
[4] = target: T2, Cannabinoid receptor 1; assay: Displacement of [3H]-CP55940 from human recombinant CB1 receptor expressed in CHO cells membrane by scintillation counting; assay type: cell membranes
[5] = target: T1, Cannabinoid receptor 2; assay: Agonist activity at human recombinant CB2 receptor expressed in CHO cells membrane by [35S]-GTPgammaS assay; assay type: functional, cell membranes
[6] = organism: Homo sapiens; assay: Selectivity index, ratio of Ki for human recombinant CB1 receptor to KI for human recombinant CB2 receptor
Outline: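 Ki at hCB1 and hCB2 from [3H]-CP-55,940 competitive displacement; ratio CB1 Ki/CB2 Ki. Ki at CB1 determined only when 1 μM screen gave >60% displacement.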

[7] = test system: Mus musculus; assay: Anticolitis activity in TNBS-induced C57Bl6 mouse experimental colitis model assessed as reduction colitis macroscopic scores at 10 mg/kg, ip qd dosed 3 days before colitis induction; assay type: functional; parameters: scale not given: the % may be the effect or the level left; conditions: route intraperitoneal
Outline: (§2)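 TNBS colitis in mice; test agent given ip once daily at 10 mg/kg; mice killed three days after TNBS and colon inflammation parameters assessed; 10 mice per group, mean ± SEM, compared with TNBS plus vehicle.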

[8] = test system: Mus musculus; assay: Anticolitis activity in TNBS-induced C57Bl6 mouse experimental colitis model assessed as reduction colitis histological scores at 10 mg/kg, ip qd dosed 3 days before colitis induction (reference value: 4.9 score); assay type: functional; conditions: route intraperitoneal; outline: as §2
[9] = test system: Mus musculus; assay: Anticolitis activity in TNBS-induced C57Bl6 mouse experimental colitis model assessed as MPO activity at 10 mg/kg, ip qd dosed 3 days before colitis induction (reference value: 73.7%) score); assay type: functional; conditions: route intraperitoneal; outline: as §2
[10] = test system: Mus musculus; assay: Effect on TNFalpha mRNA expression in TNBS-induced C57Bl6 mouse experimental colitis model at 10 mg/kg, ip qd dosed 3 days before colitis induction by real-time PCR method; assay type: functional, organism-based; parameters: dose 10 mg/kg; outline: as §2
[11] = test system: Mus musculus; assay: Effect on IL-1beta mRNA expression in TNBS-induced C57Bl6 mouse experimental colitis model at 10 mg/kg, ip qd dosed 3 days before colitis induction by real-time PCR method; assay type: functional, organism-based; parameters: dose 10 mg/kg; outline: as §2
[12] = Fraction unbound in human plasma at 37 degC by equilibrium dialysis method; assay type: ADME, cell-free
Outline: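 Plasma protein binding by equilibrium dialysis at 37 °C; free fraction reported.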

[13] = Permeability from apical to basolateral side in human Caco2 cells at 10 uM incubated for 60 mins; assay type: ADME, cell-based; conditions: Caco-2, read-out: permeability
Outline: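 Caco-2 permeability: compound at 10 μM, samples at 0 and 60 min.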

[14] = target: MDR1 (ABCB1, P-glycoprotein) (Homo sapiens, UniProt P08183); assay: Inhibition of MDR1 expressed in MDCK2 cells at 10 uM by calcein AM accumulation assay; assay type: cell-based, MDCK-II; conditions: dog, MDCK2 cells expressing MDR1, probe calcein AM
Sequence of MDR1 (ABCB1, P-glycoprotein) (P08183 whole entry): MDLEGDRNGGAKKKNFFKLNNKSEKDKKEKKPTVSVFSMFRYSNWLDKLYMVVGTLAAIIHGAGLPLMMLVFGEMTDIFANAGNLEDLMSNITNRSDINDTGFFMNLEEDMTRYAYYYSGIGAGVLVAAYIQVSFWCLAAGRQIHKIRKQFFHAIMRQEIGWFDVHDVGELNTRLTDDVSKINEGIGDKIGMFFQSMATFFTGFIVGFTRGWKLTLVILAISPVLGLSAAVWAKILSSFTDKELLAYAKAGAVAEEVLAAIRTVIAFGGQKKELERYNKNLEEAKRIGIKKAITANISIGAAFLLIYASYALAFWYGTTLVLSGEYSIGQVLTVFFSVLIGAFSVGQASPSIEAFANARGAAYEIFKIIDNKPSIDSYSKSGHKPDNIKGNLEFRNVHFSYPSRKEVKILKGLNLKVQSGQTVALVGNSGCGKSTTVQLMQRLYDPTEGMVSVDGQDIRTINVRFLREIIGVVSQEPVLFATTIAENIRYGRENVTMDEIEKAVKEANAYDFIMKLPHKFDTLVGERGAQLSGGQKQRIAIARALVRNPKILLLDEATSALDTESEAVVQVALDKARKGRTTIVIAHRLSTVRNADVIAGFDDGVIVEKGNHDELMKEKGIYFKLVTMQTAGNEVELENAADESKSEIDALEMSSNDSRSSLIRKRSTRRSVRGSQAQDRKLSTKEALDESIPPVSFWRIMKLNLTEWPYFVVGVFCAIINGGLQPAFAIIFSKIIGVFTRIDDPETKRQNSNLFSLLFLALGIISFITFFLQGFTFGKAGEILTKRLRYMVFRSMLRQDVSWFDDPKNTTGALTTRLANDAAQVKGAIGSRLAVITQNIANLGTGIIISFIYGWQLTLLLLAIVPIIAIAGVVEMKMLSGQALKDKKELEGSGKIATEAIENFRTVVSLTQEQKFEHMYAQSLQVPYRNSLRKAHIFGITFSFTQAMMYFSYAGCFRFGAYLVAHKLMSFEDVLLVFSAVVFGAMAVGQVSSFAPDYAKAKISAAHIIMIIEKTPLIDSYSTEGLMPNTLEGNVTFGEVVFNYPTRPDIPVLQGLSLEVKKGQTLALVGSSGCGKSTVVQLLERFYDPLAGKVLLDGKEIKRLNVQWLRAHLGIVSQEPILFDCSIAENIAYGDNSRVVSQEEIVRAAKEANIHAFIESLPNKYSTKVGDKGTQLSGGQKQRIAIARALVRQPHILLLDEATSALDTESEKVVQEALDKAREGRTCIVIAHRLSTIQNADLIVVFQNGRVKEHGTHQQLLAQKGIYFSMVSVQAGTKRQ
Outline: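 P-gp interaction tested in MDR1-MDCKII cells via cellular uptake of calcein AM.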

[15] = Stability in human liver microsomes assessed as compound remaining at 1 uM incubated for 60 mins; assay type: ADME, Microsome; conditions: read-out: Stability
Outline: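 Incubation at 1 μM with human liver microsomes (0.3 mg/mL), 0 and 60 min; percent parent remaining at 60 min.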

[16] = Intrinsic clearance in mouse liver microsomes at 1 uM; assay type: ADME, Microsome; conditions: read-out: CLH

| SMILES | Ki [1] [µM] | Activity [2] [%] | Activity [3] [%] | Ki [4] [µM] | EC50 [5] [µM] | Activity [7] [%] | also measured |
| --- | --- | --- | --- | --- | --- | --- | --- |
| CCCCCn1cc(C(=O)NN2CCCCC2)c(=O)cc1C | > 1 | > 60 | > 60 |  |  |  |  |
| CCCCCn1cc(C(=O)NCC2CC2)c(=O)cc1C(C)(C)C | 0.0141 | > 60 | > 60 | 0.176 | 0.0278 | 74.9 | Ratio Ki [6]: > 10 |
| CCCCCn1cc(C(=O)NC23CC4CC(CC(C4)C2)C3)c(=O)c(-c2ccc(CC)cc2)c1C | 0.0543 | > 60 | > 60 | > 1 | 0.0399 |  |  |
| CCCCCn1cc(C(=O)NCC23CC4CC(CC(C4)C2)C3)c(=O)cc1C | 0.0152 | > 60 | > 60 | > 1 | 0.0531 | 55.9 | Ratio Ki [6]: > 10 |
| Cc1cc(=O)c(C(=O)NC23CC4CC(CC(C4)C2)C3)cn1CC1OCCO1 | > 1 | > 60 | > 60 |  |  |  |  |
| CCCCCn1cc(C(=O)NC23CC4CC(CC(C4)C2)C3)c(=O)c(-c2cccc(C#N)c2)c1C | > 1 | > 60 | > 60 |  |  |  |  |
| Cc1cc(=O)c(C(=O)NC23CC4CC(CC(C4)C2)C3)cn1CCC1CCOCC1 | 0.196 | > 60 | > 60 |  |  |  |  |
| CCCCCn1cc(C(=O)NC(C)C23CC4CC(CC(C4)C2)C3)c(=O)cc1C (racemic) | 0.0064 | > 60 | > 60 | > 1 | 0.0842 | 74.9 | Ratio Ki [6]: > 10 |
| CCCCCn1cc(C(=O)NC23CC4CC(CC(C4)C2)C3)c(=O)c(-c2cccc(C(C)=O)c2)c1C | > 1 | > 60 | > 60 |  |  |  |  |
| CCCCCn1cc(C(=O)NC23CC4CC(CC(C4)C2)C3)c(=O)c(C2CC2)c1C | 0.0134 | > 60 | > 60 | 0.105 | 0.0885 |  |  |
| CCCCCn1cc(C(=O)NCC23CC4CC(CC(C4)C2)C3)c(=O)cc1C(C)(C)C | 0.0102 | > 60 | > 60 | > 1 | 0.0492 | 62.2 |  |
| Cc1cc(=O)c(C(=O)NC23CC4CC(CC(C4)C2)C3)cn1CCC1OCCO1 | > 1 | > 60 | > 60 |  |  |  |  |
| CCCCCn1cc(C(=O)NC(C)C23CC4CC(CC(C4)C2)C3)c(=O)cc1C(C)(C)C (racemic) | 0.009 | > 60 | > 60 | 0.548 | 0.0471 | 60 |  |
| CCCCCn1cc(C(=O)Nc2ccccc2)c(=O)cc1C | > 1 | > 60 | > 60 |  |  |  |  |
| CCCCCn1cc(C(=O)NCC2CC2)c(=O)cc1C | > 1 | > 60 | > 60 |  |  |  |  |
| CCCCCn1cc(C(=O)NC23CC4CC(CC(C4)C2)C3)c(=O)c(-c2ccccc2)c1C | 0.189 | > 60 | > 60 |  |  |  |  |
| CCCCCn1cc(C(=O)NC23CC4CC(CC(C4)C2)C3)c(=O)c(I)c1C | 0.0208 | > 60 | > 60 | 0.193 | 0.0119 |  |  |
| CCCCCn1cc(C(=O)NC23CC4CC(CC(C4)C2)C3)c(=O)c(-c2ccncc2)c1C | 0.0365 | > 60 | > 60 | > 1 | 0.114 | 61.4 | Activity [8]: 3.1; Activity [9]: 34.1%; Activity [10]: inactive; Activity [11]: inactive; fraction unbound [12]: 0.07; Papp A→B at 1 h, 10 µM [13]: 49.9 ×10⁻⁶ cm/s; inhibition at 10 µM [14]: 33.7%; remaining at 1 h, 1 µM [15]: 1%; microsomal CLint at 1 µM [16]: > 200 µL/min/mg; Ratio Ki [6]: > 10 |
| CCCCCn1cc(C(=O)NC23CC4CC(CC(C4)C2)C3)c(=O)cc1C(C)(C)C |  |  |  |  |  | 19.3 | fraction unbound [12]: 0.01; Papp A→B at 1 h, 10 µM [13]: 9.8 ×10⁻⁶ cm/s; inhibition at 10 µM [14]: 94.5%; remaining at 1 h, 1 µM [15]: 1%; microsomal CLint at 1 µM [16]: > 200 µL/min/mg |
| Cc1cc(=O)c(C(=O)NC23CC4CC(CC(C4)C2)C3)cn1CC1CCOCC1 | 0.0241 | > 60 | > 60 | > 1 | 0.0474 | 66.3 | Ratio Ki [6]: > 10 |
| CCCCCn1cc(C(=O)NC(C)C)c(=O)cc1C | > 1 | > 60 | > 60 |  |  |  |  |
| Cc1cc(=O)c(C(=O)NC23CC4CC(CC(C4)C2)C3)cn1CCCC(F)(F)F | 0.00028 | > 60 | > 60 | > 1 | 0.0173 | 65.1 | Ratio Ki [6]: > 3570 |
| CCCCCn1cc(C(=O)Nc2ccccc2)c(=O)cc1C(C)(C)C | 0.0092 | > 60 | > 60 | 0.0879 | 0.0083 |  |  |
| CCCCCn1cc(C(=O)NC2C3CC4CC(C3)CC2C4)c(=O)cc1C (stereo unspecified) | 0.00026 | > 60 | > 60 | > 1 | 0.0384 | 74.9 | Ratio Ki [6]: > 3850 |
| COC(Cn1cc(C(=O)NC23CC4CC(CC(C4)C2)C3)c(=O)cc1C)OC | > 1 | > 60 | > 60 |  |  |  |  |
| CCCCCn1cc(C(=O)NC2CCCCC2)c(=O)cc1C | 0.0244 | > 60 | > 60 | > 1 | 0.0499 | 74.9 | Ratio Ki [6]: > 10 |
| CCCCCn1cc(C(=O)NC23CC4CC(CC(C4)C2)C3)c(=O)c(-c2ccc(C)cc2)c1C | > 1 | > 60 | > 60 |  |  |  |  |
| COCCCn1cc(C(=O)NC23CC4CC(CC(C4)C2)C3)c(=O)cc1C | > 1 | > 60 | > 60 |  |  |  |  |
| C/C=C\n1cc(C(=O)NC23CC4CC(CC(C4)C2)C3)c(=O)cc1C | > 1 | > 60 | > 60 |  |  |  |  |
| CCCCCn1cc(C(=O)NC2C3CC4CC(C3)CC2C4)c(=O)cc1C(C)(C)C (stereo unspecified) | 0.0096 | > 60 | > 60 | 0.562 | 0.452 | 51.5 |  |
